These results are taken from PMC4872389 (The American journal of Chinese medicine, 2016).

For data set [1] the following is noted: rat, in vivo; cited from earlier work.
Data set [2] can be described thus: Plasma and tissue D, DA, DOH after sub-chronic dietary AGN exposure. It is filed as in vivo, male C57BL/6J mice. The settings on record: for Terminal-bleed plasma level by HPLC-UV: 0.5% and 1% AGN diet, 6 weeks, all but one mouse; for concentration at 6 weeks: male, C57BL/6J, mouse, oral. Put shortly:
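Male C57BL/6J mice, 6 weeks old, 10 per group, were fed AIN-93M diet containing 0.5% or 1% (w/w) AGN extract ad libitum for 6 weeks. Terminal plasma was taken by cardiac puncture (heparin) under anesthesia, 1–4 pm. Tissues were homogenized in 4 volumes of water. Samples were extracted with ethyl acetate and analyzed by HPLC-UV, with D and DA quantitated together. Values are mean ± SE, n=5.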

The nature of data set [3]: Plasma and tissue D, DA, DOH after a single gavage dose of D/DA. It is filed as in vivo, male C57BL/6 mice. Put shortly:
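Male C57BL/6 mice, 6–7 weeks old, 5 per group, got one gastric gavage of 3 mg D/DA (1.8 mg D + 1.2 mg DA) in 0.3 mL of 10% ethanol/20% PEG400/3.3% Tween80/66.7% USP 5% dextrose. Plasma (cardiac puncture, heparin) and tissues were collected at time points over 24 h. Water homogenates (ice bath) were extracted with ethyl acetate. Analysis was HPLC-UV, except prostate by UHPLC-MS/MS.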

For data set [4], the system named is cytochrome p450 (Cyp). The settings on record: orally administered general Cyp inhibitor; ref Zhang et al., 2015b; cited from earlier work.
Data set [5] in a line: Plasma, tissue and urine pyranocoumarins after repeated i.p. AGN. The class given is in vivo, CD-1 mice. To be noted: 3 h after last i.p. injection of AGN. Put shortly:
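CD-1 mice, 8–10 weeks old, 6 per sex per group, were kept on AIN-93M diet. They received i.p. vehicle or AGN extract at 100, 200 or 300 mg/kg in 0.3 mL, six days/week for 4 weeks, with dose adjusted weekly to body weight. Blood and organs were taken 3 h after the last injection. Extracts were made with ethyl acetate and analyzed by HPLC-UV; n=4~6 per dose group.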

Where [6] appears, read: adipose, single gavage 3 mg D/DA.
Where [7] appears, read: kidney, single gavage 3 mg D/DA.
Where [8] appears, read: male, C57BL/6, mouse, plasma, po, 3 mg.
[9] abbreviates: prostate, single gavage 3 mg D/DA.

For `CC(C)=CC(=O)O[C@H]1Cc2cc3ccc(=O)oc3cc2OC1(C)C` [D, decursin], in data set [1], the Reported safe dose was 250 mg D/kg. The “Terminal-bleed plasma level by HPLC-UV” value in data set [2] was “below limit of detection”. In addition, the Cmax in data set [3] (setting [6]) was determined as 1.75 µmol/kg; in data set [3] (brain, single gavage 3 mg D/DA), 1.00 µmol/kg; in data set [3] (setting [7]), 0.42 µmol/kg; in data set [3] (liver, single gavage 3 mg D/DA), 0.38 µmol/kg; in data set [3] (lung, single gavage 3 mg D/DA), 0 µmol/kg; in data set [3] (setting [8]) it was 0.38 µM. Also, the Cmax in data set [3] (setting [9]) turned out to be 4.90 µmol/kg. For the same molecule, the Tmax in data set [3] (male, C57BL/6, mouse, po, 3 mg) was determined as 1 h. Moreover, in data set [4], the “Increase of prostate retention on blocking Cyp activities” value is 2 orders of magnitude.
Turning to `CC1(C)Oc2cc3oc(=O)ccc3cc2C[C@@H]1O` [DOH, decursinol], the “Content in liver, lung, kidney and brain relative to plasma” value in data set [5] is recorded as “lower than its plasma level”. Further, the concentration at 6 weeks in data set [2] (brain) worked out at 2.97 µM; in data set [2] (kidney) it was 14.4 µM; in data set [2] (liver) it was 41.1 µM; in data set [2] (lung) it was 3.33 µM; in data set [2] (plasma, 0.5 % AGN in diet) it was 0.99 ± 0.11 µM; in data set [2] (plasma, 1 % AGN in diet) it was 2.44 ± 0.52 µM. In addition, the concentration at 6 weeks in data set [2] (prostate) is 12.8 µM. Moreover, the Cmax in data set [3] (setting [6]) came to 28.5 µmol/kg; in data set [3] (brain, single gavage 3 mg D/DA), 23.3 µmol/kg; in data set [3] (setting [7]), 50.4 µmol/kg; in data set [3] (liver, single gavage 3 mg D/DA), 47.8 µmol/kg; in data set [3] (lung, single gavage 3 mg D/DA), 31.6 µmol/kg; in data set [3] (setting [8]) it was 39.8 µM. In data set [3] (setting [9]), this molecule had a Cmax of 46.4 µmol/kg. Further, the Tmax in data set [3] (male, C57BL/6, mouse, po, 3 mg) amounted to 1 h.
For `C/C=C(/C)C(=O)O[C@H]1Cc2cc3ccc(=O)oc3cc2OC1(C)C` [DA, decursinol angelate], the “Terminal-bleed plasma level by HPLC-UV” value in data set [2] is “below limit of detection”. The Cmax in data set [3] (setting [6]) was determined as 7.26 µmol/kg; in data set [3] (brain, single gavage 3 mg D/DA), 1.78 µmol/kg; in data set [3] (setting [7]), 5.51 µmol/kg; in data set [3] (liver, single gavage 3 mg D/DA), 2.95 µmol/kg; in data set [3] (lung, single gavage 3 mg D/DA) it was 3.13 µmol/kg; in data set [3] (setting [8]) it was 0.76 µM. This molecule also displayed a Cmax in data set [3] (setting [9]) of 14.80 µmol/kg. In data set [3] (male, C57BL/6, mouse, po, 3 mg), the Tmax was found to be 1 h. The “Increase of prostate retention on blocking Cyp activities” value in data set [4] was 2 orders of magnitude.

The term Tmax denotes the time at which the peak concentration occurs.
